Data taken from ChEMBL document CHEMBL1759915, “Synthesis and anticancer effects of some novel pyrazolo[3,4-d]pyrimidine derivatives by generating reactive oxygen species in human breast adenocarcinoma cells” (Eur J Med Chem, 2011).
In brackets after ≈: the same amount, converted by molar mass.

Assays:
MCF7 [1] = experiment: Decrease in CAT level in human MCF7 cells; format: functional, cell-based
MCF7 [2] = experiment: Effect on RNA level in human MCF7 cells assessed per 10 '6 cells at 5 ug/ml after 24 hrs (reference value: 11.50 +/- 0.70 ug/10^6 cells); format: functional
Outline: (§1)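 After 24 h exposure of MCF-7 cells to compound at 2, 5, 10 or 20 µg/ml at 37 °C, nucleic acids were precipitated from cell homogenates. DNA was extracted and assayed by the Zhou et al. method, and RNA by a kit-derived procedure. Results given per 10⁶ cells as means ± S.E. of four experiments versus untreated control.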

MCF7 [3] = experiment: Effect on glutathione level in human MCF7 cells assessed per mg protein at 5 ug/ml by Ellman method after 24 hrs (reference value: 39.82 +/- 4.20 nmol/mg of protein); format: functional
MCF7 [4] = experiment: Effect on CAT level in human MCF7 cells assessed per mg protein at 2 ug/ml after 24 hrs (reference value: 7.90+/- 0.67 U/mg of protein); format: functional
MCF7 [5] = experiment: Effect on DNA level in human MCF7 cells assessed per 10 '6 cells at 20 ug/ml after 24 hrs (reference value: 6.80 +/- 0.70 ug/10^6 cells); format: functional; outline: as §1
MCF7 [6] = experiment: Effect on hydrogen peroxide level in human MCF7 cells assessed per mg protein at 20 ug/ml by Wolf's method after 24 hrs (reference value: 12.50 +/- 1.54 nmol/mg of protein); format: functional
MCF7 [7] = experiment: Effect on DNA level in human MCF7 cells assessed per 10 '6 cells at 5 ug/ml after 24 hrs (reference value: 6.80 +/- 0.70 ug/10^6 cells); format: functional; outline: as §1
MCF7 [8] = experiment: Effect on glutathione level in human MCF7 cells assessed per mg protein at 20 ug/ml by Ellman method after 24 hrs (reference value: 39.82 +/- 4.20 nmol/mg of protein); format: functional
MCF7 [9] = experiment: Effect on SOD level in human MCF7 cells assessed per mg protein at 20 ug/ml after 24 hrs (reference value: 27.61+/- 3.72 U/mg of protein); format: functional
MCF7 [10] = experiment: Decrease in glutathione level in human MCF7 cells; format: functional, cell-based
MCF7 [11] = experiment: Effect on DNA level in human MCF7 cells assessed per 10 '6 cells at 2 ug/ml after 24 hrs (reference value: 6.80 +/- 0.70 ug/10^6 cells); format: functional; outline: as §1
MCF7 [12] = experiment: Effect on SOD level in human MCF7 cells assessed per mg protein at 2 ug/ml after 24 hrs (reference value: 27.61+/- 3.72 U/mg of protein); format: functional
MCF7 [13] = experiment: Effect on RNA level in human MCF7 cells assessed per 10 '6 cells at 10 ug/ml after 24 hrs (reference value: 11.50 +/- 0.70 ug/10^6 cells); format: functional; outline: as §1
MCF7 [14] = experiment: Antiproliferative activity against human MCF7 cells after 24 hrs by MTT assay; format: functional, cell-based; conditions: for IC50: MCF7, 24 h
Outline: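 MCF-7 cells (DMEM, 10% heat-inactivated FCS, penicillin/streptomycin, 37 °C, 5% CO2) plated at 0.65 × 10⁵ cells/well and given 24 h to attach. Exposed to compound or cisplatin at 2, 5, 10 or 20 µg/ml for 24 h at 37 °C. MTT added for 4 h, formazan dissolved in DMSO, absorbance read at 570 nm. Viability taken relative to untreated cells and IC50 derived.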

MCF7 [15] = experiment: Effect on glutathione level in human MCF7 cells assessed per mg protein at 10 ug/ml by Ellman method after 24 hrs (reference value: 39.82 +/- 4.20 nmol/mg of protein); format: functional
MCF7 [16] = experiment: Effect on glutathione peroxidase level in human MCF7 cells assessed per mg protein at 5 ug/ml after 24 hrs (reference value: 11.20 +/- 1.36 U/mg of protein); format: functional
MCF7 [17] = experiment: Decrease in glutathione peroxidase level in human MCF7 cells; format: functional, cell-based
MCF7 [18] = experiment: Increase in SOD level in human MCF7 cells; format: functional, cell-based
MCF7 [19] = experiment: Effect on RNA level in human MCF7 cells assessed per 10 '6 cells at 20 ug/ml after 24 hrs (reference value: 11.50 +/- 0.70 ug/10^6 cells); format: functional; outline: as §1
MCF7 [20] = experiment: Effect on hydrogen peroxide level in human MCF7 cells assessed per mg protein at 10 ug/ml by Wolf's method after 24 hrs (reference value: 12.50 +/- 1.54 nmol/mg of protein); format: functional
MCF7 [21] = experiment: Effect on DNA level in human MCF7 cells assessed per 10 '6 cells at 10 ug/ml after 24 hrs (reference value: 6.80 +/- 0.70 ug/10^6 cells); format: functional; outline: as §1
MCF7 [22] = experiment: Decrease in DNA level in human MCF7 cells assessed per 10 '6 cells after 24 hrs relative to control; format: functional, cell-based; outline: as §1
MCF7 [23] = experiment: Increase in hydrogen peroxide level in human MCF7 cells; format: functional, cell-based
MCF7 [24] = experiment: Effect on hydrogen peroxide level in human MCF7 cells assessed per mg protein at 5 ug/ml by Wolf's method after 24 hrs (reference value: 12.50 +/- 1.54 nmol/mg of protein); format: functional
MCF7 [25] = experiment: Effect on CAT level in human MCF7 cells assessed per mg protein at 5 ug/ml after 24 hrs (reference value: 7.90+/- 0.67 U/mg of protein); format: functional
MCF7 [26] = experiment: Effect on CAT level in human MCF7 cells assessed per mg protein at 20 ug/ml after 24 hrs (reference value: 7.90+/- 0.67 U/mg of protein); format: functional
MCF7 [27] = experiment: Effect on glutathione peroxidase level in human MCF7 cells assessed per mg protein at 2 ug/ml after 24 hrs (reference value: 11.20 +/- 1.36 U/mg of protein); format: functional
MCF7 [28] = experiment: Effect on glutathione level in human MCF7 cells assessed per mg protein at 2 ug/ml by Ellman method after 24 hrs (reference value: 39.82 +/- 4.20 nmol/mg of protein); format: functional
MCF7 [29] = experiment: Effect on SOD level in human MCF7 cells assessed per mg protein at 5 ug/ml after 24 hrs (reference value: 27.61+/- 3.72 U/mg of protein); format: functional
MCF7 [30] = experiment: Effect on glutathione peroxidase level in human MCF7 cells assessed per mg protein at 20 ug/ml after 24 hrs (reference value: 11.20 +/- 1.36 U/mg of protein); format: functional
MCF7 [31] = experiment: Decrease in RNA level in human MCF7 cells assessed per 10 '6 cells after 24 hrs relative to control; format: functional, cell-based; outline: as §1
MCF7 [32] = experiment: Effect on RNA level in human MCF7 cells assessed per 10 '6 cells at 2 ug/ml after 24 hrs (reference value: 11.50 +/- 0.70 ug/10^6 cells); format: functional; outline: as §1
MCF7 [33] = experiment: Effect on CAT level in human MCF7 cells assessed per mg protein at 10 ug/ml after 24 hrs (reference value: 7.90+/- 0.67 U/mg of protein); format: functional
MCF7 [34] = experiment: Effect on hydrogen peroxide level in human MCF7 cells assessed per mg protein at 2 ug/ml by Wolf's method after 24 hrs (reference value: 12.50 +/- 1.54 nmol/mg of protein); format: functional
MCF7 [35] = experiment: Effect on SOD level in human MCF7 cells assessed per mg protein at 10 ug/ml after 24 hrs (reference value: 27.61+/- 3.72 U/mg of protein); format: functional
MCF7 [36] = experiment: Effect on glutathione peroxidase level in human MCF7 cells assessed per mg protein at 10 ug/ml after 24 hrs (reference value: 11.20 +/- 1.36 U/mg of protein); format: functional

Row | Compound | Activity (MCF7 [1]) | Activity (MCF7 [2]) [µg/10^6 cells] | Activity (MCF7 [3]) [nmol] | Activity (MCF7 [4]) [U/mg protein] | Activity (MCF7 [5]) [µg/10^6 cells] | Activity (MCF7 [6]) [nmol] | Activity (MCF7 [7]) [µg/10^6 cells] | Activity (MCF7 [8]) [nmol] | Activity (MCF7 [9]) [U/mg protein] | Activity (MCF7 [10]) | Activity (MCF7 [11]) [µg/10^6 cells] | Activity (MCF7 [12]) [U/mg protein] | Activity (MCF7 [13]) [µg/10^6 cells] | Activity (MCF7 [14]) | IC50 (MCF7 [14]) [µg/mL] | Activity (MCF7 [15]) [nmol] | Activity (MCF7 [16]) [U/mg protein] | Activity (MCF7 [17]) | Activity (MCF7 [18]) | Activity (MCF7 [19]) [µg/10^6 cells] | other results
1 | Cc1nc(-n2ncc3c(=S)[nH]cnc32)c2c3c(sc2n1)CCc1ccccc1-3 | Dose-dependent effect | 7.9 | 33.12 | 6.33 | 4 | 46.37 | 5 | 27 | 181 | Dose-dependent effect | 5.3 | 77.9 | 7 | Dose-dependent effect | 8 (≈ 19.9 µM) | 29.11 | 7.9 | Dose-dependent effect | Dose-dependent effect | 6.8 | Activity (MCF7 [20]): 30.5 nmol; Activity (MCF7 [21]): 4.76 µg/10^6 cells; Activity (MCF7 [22]): Dose-dependent effect; Activity (MCF7 [23]): Dose-dependent effect; Activity (MCF7 [24]): 21.6 nmol; Activity (MCF7 [25]): 5.36 U/mg protein; Activity (MCF7 [26]): 4 U/mg protein; Activity (MCF7 [27]): 8.3 U/mg protein; Activity (MCF7 [28]): 39.9 nmol; Activity (MCF7 [29]): 85.4 U/mg protein; Activity (MCF7 [30]): 6.82 U/mg protein; Activity (MCF7 [31]): Dose-dependent effect; Activity (MCF7 [32]): 9.11 µg/10^6 cells; Activity (MCF7 [33]): 4.9 U/mg protein; Activity (MCF7 [34]): 24.2 nmol; Activity (MCF7 [35]): 121 U/mg protein; Activity (MCF7 [36]): 7.7 U/mg protein
2 | CCOCCSc1ncnc2c1cnn2-c1nc(C)nc2sc3c(c12)-c1ccccc1CC3 | Dose-dependent effect | 7 | 25 | 5.2 | 3 | 55 | 4.2 | 18.6 | 251 | Dose-dependent effect | 4.6 | 85.7 | 6.5 | Dose-dependent effect | 6.4 (≈ 13.5 µM) | 20.25 | 7 | Dose-dependent effect | Dose-dependent effect | 6.2 | Activity (MCF7 [20]): 40 nmol; Activity (MCF7 [21]): 3.75 µg/10^6 cells; Activity (MCF7 [22]): Dose-dependent effect; Activity (MCF7 [23]): Dose-dependent effect; Activity (MCF7 [24]): 30.5 nmol; Activity (MCF7 [25]): 4.5 U/mg protein; Activity (MCF7 [26]): 3.2 U/mg protein; Activity (MCF7 [27]): 7.35 U/mg protein; Activity (MCF7 [28]): 30 nmol; Activity (MCF7 [29]): 115 U/mg protein; Activity (MCF7 [30]): 5.25 U/mg protein; Activity (MCF7 [31]): Dose-dependent effect; Activity (MCF7 [32]): 7.9 µg/10^6 cells; Activity (MCF7 [33]): 4 U/mg protein; Activity (MCF7 [34]): 30.3 nmol; Activity (MCF7 [35]): 190 U/mg protein; Activity (MCF7 [36]): 6 U/mg protein
